In ChEMBL document CHEMBL4732054, “Extension of furopyrimidine nucleosides with 5-alkynyl substituent: Synthesis, high fluorescence, and antiviral effect in the absence of free ribose hydroxyl groups” (Eur J Med Chem, 2021):

Legend:
Human alphaherpesvirus 3 [1] = test: Antiviral activity against thymidine kinase positive Varicella zoster virus OKA infected in human HEL cells assessed as reduction in virus-induced cytopathogenic effect measured after 3 days coulter counter method; type: functional, organism-based; conditions: Human alphaherpesvirus 3, OKA, 72 h
Human alphaherpesvirus 3 [2] = test: Antiviral activity against thymidine kinase deficient Varicella zoster virus 07-1 infected in human HEL cells assessed as reduction in virus-induced cytopathogenic effect measured after 3 days coulter counter method; type: functional, organism-based; conditions: Human alphaherpesvirus 3, 07-1, HEL, 72 h
[3] = Cytotoxicity against human HEL cells assessed as concentration required to cause visible alteration in cell morphology incubated for 3 days by coulter counter method; type: cell-based; conditions: time 3 day
Method in brief: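 MCC scored by microscopy in confluent HEL cell cultures as the lowest compound concentration that causes a visible change in cell morphology.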

HEL = test: Cytotoxicity against human HEL cells assessed as reduction in cell growth incubated for 3 days by coulter counter method; type: cell-based; conditions: 72 h, time 3 day
Method in brief: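 HEL cells were seeded at 5 × 10^3 cells/well and allowed to grow for 24 h. Medium containing varying compound concentrations was then added, and cells were incubated 3 days at 37 °C. Cell number was counted with a Coulter counter.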

[4] = Selectivity index, ratio of CC50 for human HEL cells to EC50 for thymidine kinase positive Varicella zoster virus OKA infected in human HEL cells; type: toxicity, cell-based; conditions: read-out: Ratio CC50/EC50
Method in brief: (§1)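 VZV plaque reduction in confluent HEL cells: 20 PFU input, 1–2 h adsorption, then unbound virus removed and cells given varying compound concentrations in duplicate. EC50 is the concentration halving plaque number. […] SI = CC50/EC50.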

[5] = Selectivity ratio of EC50 for thymidine kinase deficient Varicella zoster virus 07-1 infected in human HEL cells to EC50 for thymidine kinase positive Varicella zoster virus OKA infected in human HEL cells; type: functional
[6] = Selectivity index, ratio of CC50 for human HEL cells to EC50 for thymidine kinase deficient Varicella zoster virus 07-1 infected in human HEL cells; type: toxicity, cell-based; conditions: read-out: Ratio CC50/EC50; method in brief: as §1

Compound | EC50 (Human alphaherpesvirus 3 [1]) [µM] | EC50 (Human alphaherpesvirus 3 [2]) [µM] | MCC at 72 h [3] [µM] | CC50 (HEL) [µM] | selectivity ratio [4] | Ratio EC50 [5] | selectivity ratio [6]
CCCCCc1ccc(-c2oc3nc(=O)n([C@H]4C[C@H](OC(C)=O)[C@@H](COC(C)=O)O4)cc3c2C#CCO)cc1 | 7.56 | 13 | 100 | 3.8 | ≤ 1 | – | –
COCC#Cc1c(-c2ccc(C)cc2)oc2nc(=O)n([C@H]3C[C@H](OC(C)=O)[C@@H](COC(C)=O)O3)cc12 | 20 | 44.7 | > 100 | – | – | – | –
CC(=O)OC[C@H]1O[C@@H](n2cc3c(C#CCCO)c(-c4ccc(C)cc4)oc3nc2=O)C[C@@H]1OC(C)=O | 76.5 | > 100 | > 100 | – | – | – | –
CC(=O)OC[C@H]1O[C@@H](n2cc3c(C#CCCN4C(=O)c5ccccc5C4=O)c(-c4ccc(C)cc4)oc3nc2=O)C[C@@H]1OC(C)=O | 31 | 38.1 | 100 | – | – | – | –
CCCCCc1ccc(C#Cc2c(-c3ccc(C)cc3)oc3nc(=O)n([C@H]4C[C@H](OC(C)=O)[C@@H](COC(C)=O)O4)cc23)cc1 | > 4 | > 4 | 20 | – | – | – | –
CCCCCc1ccc(-c2oc3nc(=O)n([C@H]4C[C@H](OC(C)=O)[C@@H](COC(C)=O)O4)cc3c2C#Cc2ccc(C)cc2)cc1 | 7.61 | > 20 | 100 | – | – | – | –
CCCCCc1ccc(-c2oc3nc(=O)n([C@H]4C[C@H](OC(C)=O)[C@@H](COC(C)=O)O4)cc3c2C#CCCO)cc1 | 4.02 | 13 | 100 | 2.66 | ≤ 1 | – | –
CC(=O)OC[C@H]1O[C@@H](n2cc3c(C#Cc4ccc(C)cc4)c(-c4ccc(C)cc4)oc3nc2=O)C[C@@H]1OC(C)=O | 6.84 | 10.9 | 60 | 8.77 | ≤ 1 | – | –
CC(=O)OC[C@H]1O[C@@H](n2cc3c(C#CCCCCn4c5ccccc5c5ccccc54)c(-c4ccc(C)cc4)oc3nc2=O)C[C@@H]1OC(C)=O | 7.23 | 13.2 | 100 | 6.22 | ≤ 1 | – | –
CC(=O)OC[C@H]1O[C@@H](n2cc3c(C#CC4(O)c5ccccc5-c5ccccc54)c(-c4ccc(C)cc4)oc3nc2=O)C[C@@H]1OC(C)=O | 1.3 | 7.61 | 100 | 2.36 | ≤ 1 | – | –
O=c1[nH]c(=O)n([C@H]2C[C@H](O)[C@@H](CO)O2)cc1/C=C/Br [BRIVUDINE] | – | 12 | > 300 | > 300 | – | – | –
CC(=O)OC[C@H]1O[C@@H](n2cc3c(C#CCO)c(-c4ccc(C)cc4)oc3nc2=O)C[C@@H]1OC(C)=O | 66.9 | > 100 | > 100 | – | – | – | –
Nc1nc2c(ncn2COCCO)c(=O)[nH]1 [ACYCLOVIR] | – | – | > 440 | > 300 | – | – | –
CC(=O)OCC#Cc1c(-c2ccc(C)cc2)oc2nc(=O)n([C@H]3C[C@H](OC(C)=O)[C@@H](COC(C)=O)O3)cc12 | > 100 | 100 | > 100 | – | – | – | –
CCCCCc1ccc(C#Cc2c(-c3ccc(CCCCC)cc3)oc3nc(=O)n([C@H]4C[C@H](OC(C)=O)[C@@H](COC(C)=O)O4)cc23)cc1 | 1.5 | 8.94 | 100 | > 100 | 67 | 6 | 11
